Laboratory results published in ChEMBL document CHEMBL1155016, “Locking the two ends of tetrapeptidic HTLV-I protease inhibitors inside the enzyme” (Bioorg Med Chem, 2008).
Starred links: 1 amine or outer side, 2 acyl side, 3 side chain; linkers in the order of their positions; H or OH if unused. Non-standard residues stand in square brackets, D forms with d. Residues, ends and D or L forms follow the SMILES beside them. X1 = O=C([C@@H](O)[C@H](Cc1ccccc1)N[*:1])[*:2]; Thz(5,5-Me2) = CC1(C)SCN[C@@H]1C(=O)O; Phg = N[C@H](C(=O)O)c1ccccc1; Tle = CC(C)(C)[C@H](N)C(=O)O

How the values were obtained:
Protease = Protease (Human T-cell leukemia virus type I, UniProt Q82134, L40I); assay: Inhibition of HTLV1 protease L40I mutant
Chain of Protease (Q82134 entry or part of it L40I): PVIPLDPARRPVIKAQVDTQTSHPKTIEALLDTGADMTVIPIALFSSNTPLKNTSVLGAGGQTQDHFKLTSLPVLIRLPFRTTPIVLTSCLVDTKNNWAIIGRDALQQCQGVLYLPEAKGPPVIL
Method in brief: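 HTLV-I protease carrying the L40I substitution, which blocks autolysis and stabilises the enzyme; run by the group's earlier reported protocol; potency given as IC50 in nM.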

[1] = target: Protease (Human immunodeficiency virus 1) (UniProt Q9YQ12); assay: Inhibition of HIV1 protease at 50 nM
Chain of Protease (Human immunodeficiency virus 1) (Q9YQ12 as listed by the source): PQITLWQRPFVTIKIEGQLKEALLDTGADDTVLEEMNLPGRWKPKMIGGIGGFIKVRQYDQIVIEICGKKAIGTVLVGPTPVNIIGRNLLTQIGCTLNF

Row | Compound | IC50 (Protease) | inhibition [1]
1 | CC(C)(C)[C@H](NC(=O)[C@@H](N)c1ccccc1)C(=O)N[C@@H](Cc1ccccc1)[C@H](O)C(=O)N1CSC(C)(C)[C@H]1C(=O)NCC1CC1 | 0.928 µM | > 98%
2 | CCCC(=O)N[C@H](C(=O)N[C@H](C(=O)N[C@@H](Cc1ccccc1)[C@H](O)C(=O)N1CSC(C)(C)[C@H]1C(=O)NCC(C)C)C(C)(C)C)c1ccccc1 | 0.104 µM | > 98%
3 | CC(=O)N[C@H](C(=O)N[C@H](C(=O)N[C@@H](Cc1ccccc1)[C@H](O)C(=O)N1CSC(C)(C)[C@H]1C(=O)NC(C)C(C)C)C(C)(C)C)c1ccccc1 (stereo partly drawn) | 0.136 µM | > 98%
4 | CC[C@H](C)[C@H](NC(C)=O)C(=O)N[C@H](C(=O)N[C@@H](Cc1ccccc1)[C@H](O)C(=O)N1CSC(C)(C)[C@H]1C(=O)N[C@H](C(=O)N[C@@H](CCSC)C(N)=O)[C@@H](C)CC)[C@@H](C)CC (Ac-II[X1][Thz(5,5-Me2)]IM-NH2) | 0.088 µM | > 98%
5 | CC(=O)N[C@H](C(=O)N[C@H](C(=O)N[C@@H](Cc1ccccc1)[C@H](O)C(=O)N1CSC(C)(C)[C@H]1C(=O)NCC1CC1)C(C)(C)C)c1ccccc1 | 0.146 µM | > 98%
6 | CSCC[C@H](NC(=O)[C@@H](NC(=O)[C@@H]1CCCN1C(=O)[C@@H](O)[C@H](Cc1ccccc1)NC(=O)[C@@H](NC(=O)[C@H](CCC(N)=O)NC(=O)[C@@H]1CCCN1)C(C)C)C(C)C)C(=O)N[C@@H](Cc1cnc[nH]1)C(=O)O | 0.159 µM | > 98%
7 | CCC(=O)N[C@H](C(=O)N[C@H](C(=O)N[C@@H](Cc1ccccc1)[C@H](O)C(=O)N1CSC(C)(C)[C@H]1C(=O)NC(C)C(C)C)C(C)(C)C)c1ccccc1 (stereo partly drawn) | 0.129 µM | > 98%
8 | CC(C)CC(=O)N[C@H](C(=O)N[C@H](C(=O)N[C@@H](Cc1ccccc1)[C@H](O)C(=O)N1CSC(C)(C)[C@H]1C(=O)NCC1CC1)C(C)(C)C)c1ccccc1 | 0.132 µM | > 98%
9 | CCC(=O)N[C@H](C(=O)N[C@H](C(=O)N[C@@H](Cc1ccccc1)[C@H](O)C(=O)N1CSC(C)(C)[C@H]1C(=O)NCC(C)(C)C)C(C)(C)C)c1ccccc1 | 0.098 µM | > 98%
10 | CC(C)C(C)NC(=O)[C@H]1N(C(=O)[C@@H](O)[C@H](Cc2ccccc2)NC(=O)[C@@H](NC(=O)[C@@H](NC(=O)C2CC2)c2ccccc2)C(C)(C)C)CSC1(C)C (stereo partly drawn) | 0.09 µM | > 98%
11 | CC(=O)N[C@H](C(=O)N[C@H](C(=O)N[C@@H](Cc1ccccc1)[C@H](O)C(=O)N1CSC(C)(C)[C@H]1C(=O)NC(C)C(C)(C)C)C(C)(C)C)c1ccccc1 (stereo partly drawn) | 0.106 µM | > 98%
12 | CC(C)C(=O)N[C@H](C(=O)N[C@H](C(=O)N[C@@H](Cc1ccccc1)[C@H](O)C(=O)N1CSC(C)(C)[C@H]1C(=O)NC(C)C(C)C)C(C)(C)C)c1ccccc1 (stereo partly drawn) | 0.122 µM | > 98%
13 | CC(C)(C)CNC(=O)[C@H]1N(C(=O)[C@@H](O)[C@H](Cc2ccccc2)NC(=O)[C@@H](NC(=O)[C@@H](N)c2ccccc2)C(C)(C)C)CSC1(C)C | 0.18 µM | > 98%
14 | C=CCCC(=O)N[C@H](C(=O)N[C@H](C(=O)N[C@@H](Cc1ccccc1)[C@H](O)C(=O)N1CSC(C)(C)[C@H]1C(=O)NC(C)C(C)C)C(C)(C)C)c1ccccc1 (stereo partly drawn) | 0.087 µM | > 98%
15 | CCC(=O)N[C@H](C(=O)N[C@H](C(=O)N[C@@H](Cc1ccccc1)[C@H](O)C(=O)N1CSC(C)(C)[C@H]1C(=O)NCC(C)C)C(C)(C)C)c1ccccc1 | 0.105 µM | > 98%
16 | CC(=O)N[C@H](C(=O)N[C@H](C(=O)N[C@@H](Cc1ccccc1)[C@H](O)C(=O)N1CSC(C)(C)[C@H]1C(=O)NCC(C)(C)C)C(C)(C)C)c1ccccc1 | 0.113 µM | > 98%
17 | CC(=O)N[C@H](C(=O)N[C@H](C(=O)N[C@@H](Cc1ccccc1)[C@H](O)C(=O)N1CSC(C)(C)[C@H]1C(=O)NCC(C)C)C(C)(C)C)c1ccccc1 | 0.107 µM | > 98%
18 | CC(C)C(C)NC(=O)[C@H]1N(C(=O)[C@@H](O)[C@H](Cc2ccccc2)NC(=O)[C@@H](NC(=O)[C@@H](NC(=O)C(C)(C)C)c2ccccc2)C(C)(C)C)CSC1(C)C (stereo partly drawn) | 0.133 µM | > 98%
19 | CCC(=O)N[C@H](C(=O)N[C@H](C(=O)N[C@@H](Cc1ccccc1)[C@H](O)C(=O)N1CSC(C)(C)[C@H]1C(=O)NCC1CC1)C(C)(C)C)c1ccccc1 | 0.145 µM | > 98%
20 | CCCC(=O)N[C@H](C(=O)N[C@H](C(=O)N[C@@H](Cc1ccccc1)[C@H](O)C(=O)N1CSC(C)(C)[C@H]1C(=O)NCCC(C)C)C(C)(C)C)c1ccccc1 | 0.095 µM | > 98%
21 | CC(C)C(C)NC(=O)[C@H]1N(C(=O)[C@@H](O)[C@H](Cc2ccccc2)NC(=O)[C@@H](NC(=O)[C@@H](N)c2ccccc2)C(C)(C)C)CSC1(C)C (stereo partly drawn) | 0.354 µM | > 98%
22 | CC(C)CC(=O)N[C@H](C(=O)N[C@H](C(=O)N[C@@H](Cc1ccccc1)[C@H](O)C(=O)N1CSC(C)(C)[C@H]1C(=O)NCC(C)(C)C)C(C)(C)C)c1ccccc1 | 0.082 µM | > 98%

Row | Compound | IC50 (Protease) | inhibition [1]
23 | CC(C)C(=O)N[C@H](C(=O)N[C@H](C(=O)N[C@@H](Cc1ccccc1)[C@H](O)C(=O)N1CSC(C)(C)[C@H]1C(=O)NCC(C)(C)C)C(C)(C)C)c1ccccc1 | 0.078 µM | > 98%
24 | CC(C)(C)CNC(=O)[C@H]1N(C(=O)[C@@H](O)[C@H](Cc2ccccc2)NC(=O)[C@@H](NC(=O)[C@@H](NC(=O)C2CC2)c2ccccc2)C(C)(C)C)CSC1(C)C | 0.086 µM | > 98%
25 | CC(C)CCNC(=O)[C@H]1N(C(=O)[C@@H](O)[C@H](Cc2ccccc2)NC(=O)[C@@H](NC(=O)[C@@H](NC(=O)CC(C)C)c2ccccc2)C(C)(C)C)CSC1(C)C | 0.107 µM | > 98%
26 | CCCC(=O)N[C@H](C(=O)N[C@H](C(=O)N[C@@H](Cc1ccccc1)[C@H](O)C(=O)N1CSC(C)(C)[C@H]1C(=O)NC(C)C(C)(C)C)C(C)(C)C)c1ccccc1 (stereo partly drawn) | 0.094 µM | > 98%
27 | CCCC(=O)N[C@H](C(=O)N[C@H](C(=O)N[C@@H](Cc1ccccc1)[C@H](O)C(=O)N1CSC(C)(C)[C@H]1C(=O)NC(C)C(C)C)C(C)(C)C)c1ccccc1 (stereo partly drawn) | 0.659 µM | > 98%
28 | CC(C)CNC(=O)[C@H]1N(C(=O)[C@@H](O)[C@H](Cc2ccccc2)NC(=O)[C@@H](NC(=O)[C@@H](NC(=O)C(C)C)c2ccccc2)C(C)(C)C)CSC1(C)C | 0.094 µM | > 98%
29 | CC(C)(C)C(=O)N[C@H](C(=O)N[C@H](C(=O)N[C@@H](Cc1ccccc1)[C@H](O)C(=O)N1CSC(C)(C)[C@H]1C(=O)NCC1CC1)C(C)(C)C)c1ccccc1 | 0.187 µM | > 98%
30 | CC(NC(=O)[C@H]1N(C(=O)[C@@H](O)[C@H](Cc2ccccc2)NC(=O)[C@@H](NC(=O)[C@@H](NC(=O)C(C)(C)C)c2ccccc2)C(C)(C)C)CSC1(C)C)C(C)(C)C (stereo partly drawn) | 0.097 µM | > 98%
31 | CCCC(=O)N[C@H](C(=O)N[C@H](C(=O)N[C@@H](Cc1ccccc1)[C@H](O)C(=O)N1CSC(C)(C)[C@H]1C(=O)NCC1CC1)C(C)(C)C)c1ccccc1 | 0.113 µM | > 98%
32 | CC(C)CNC(=O)[C@H]1N(C(=O)[C@@H](O)[C@H](Cc2ccccc2)NC(=O)[C@@H](NC(=O)[C@@H](NC(=O)CC(C)C)c2ccccc2)C(C)(C)C)CSC1(C)C | 0.102 µM | > 98%
33 | CC(C)CNC(=O)[C@H]1N(C(=O)[C@@H](O)[C@H](Cc2ccccc2)NC(=O)[C@@H](NC(=O)[C@@H](N)c2ccccc2)C(C)(C)C)CSC1(C)C | 0.332 µM | > 98%
34 | CC(C)CC(=O)N[C@H](C(=O)N[C@H](C(=O)N[C@@H](Cc1ccccc1)[C@H](O)C(=O)N1CSC(C)(C)[C@H]1C(=O)NC(C)C(C)(C)C)C(C)(C)C)c1ccccc1 (stereo partly drawn) | 0.084 µM | > 98%
35 | CCCC(=O)N[C@H](C(=O)N[C@H](C(=O)N[C@@H](Cc1ccccc1)[C@H](O)C(=O)N1CSC(C)(C)[C@H]1C(=O)NCC(C)(C)C)C(C)(C)C)c1ccccc1 | 0.074 µM | > 98%
36 | CC(C)C(=O)N[C@H](C(=O)N[C@H](C(=O)N[C@@H](Cc1ccccc1)[C@H](O)C(=O)N1CSC(C)(C)[C@H]1C(=O)NCC1CC1)C(C)(C)C)c1ccccc1 | 0.134 µM | > 98%
37 | CC(C)CNC(=O)[C@H]1N(C(=O)[C@@H](O)[C@H](Cc2ccccc2)NC(=O)[C@@H](NC(=O)[C@@H](NC(=O)C2CC2)c2ccccc2)C(C)(C)C)CSC1(C)C | 0.097 µM | > 98%
38 | CC(C)CNC(=O)[C@H]1N(C(=O)[C@@H](O)[C@H](Cc2ccccc2)NC(=O)[C@@H](NC(=O)[C@@H](NC(=O)C(C)(C)C)c2ccccc2)C(C)(C)C)CSC1(C)C | 0.083 µM | > 98%
39 | CC(NC(=O)[C@H]1N(C(=O)[C@@H](O)[C@H](Cc2ccccc2)NC(=O)[C@@H](NC(=O)[C@@H](N)c2ccccc2)C(C)(C)C)CSC1(C)C)C(C)(C)C (stereo partly drawn) | 0.156 µM | > 98%
40 | CC(C)(C)[C@H](NC(=O)[C@@H](NC(=O)C1CC1)c1ccccc1)C(=O)N[C@@H](Cc1ccccc1)[C@H](O)C(=O)N1CSC(C)(C)[C@H]1C(=O)NCC1CC1 | 0.142 µM | > 98%
41 | CC[C@H](C)[C@H](NC(=O)[C@H]1N(C(=O)[C@@H](O)[C@H](Cc2ccccc2)NC(=O)[C@@H](NC(=O)[C@@H](NC(C)=O)c2ccccc2)C(C)(C)C)CSC1(C)C)C(N)=O (Ac-[Phg][Tle][X1][Thz(5,5-Me2)]I-NH2) | 0.144 µM | > 98%
42 | CC(C)CCNC(=O)[C@H]1N(C(=O)[C@@H](O)[C@H](Cc2ccccc2)NC(=O)[C@@H](NC(=O)[C@@H](N)c2ccccc2)C(C)(C)C)CSC1(C)C | 0.372 µM | > 98%
43 | CC(C)(C)CNC(=O)[C@H]1N(C(=O)[C@@H](O)[C@H](Cc2ccccc2)NC(=O)[C@@H](NC(=O)[C@@H](NC(=O)C(C)(C)C)c2ccccc2)C(C)(C)C)CSC1(C)C | 0.097 µM | > 98%
44 | CC(NC(=O)[C@H]1N(C(=O)[C@@H](O)[C@H](Cc2ccccc2)NC(=O)[C@@H](NC(=O)[C@@H](NC(=O)C2CC2)c2ccccc2)C(C)(C)C)CSC1(C)C)C(C)(C)C (stereo partly drawn) | 0.085 µM | > 98%
